For 167 variants, yeast fitness results are on record in the RNAGym collection of RNA variant scans (doi:10.1126/science.aae0568).

The chains are these.
B1: tRNA (parent)
chain: GUUCCGUUGGCGUAAUGGUAACGCGUCUCCCUCCUAAGGAGAAGACUGCGGGUUCGAGUCCCGUACGGAACG

This sample holds only a part of the variants without activity. Some results are limits rather than exact numbers.

In the data set the parent is B1. The experiment in a line: yeast fitness relative to wild type (ratio to wild type); higher = fitter; tRNA-Arg(CCU), competitive growth, 37 C, YPD. In a few lines: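 Start and end populations of a pooled competition were compared by 100-nucleotide paired-end sequencing of gene amplicons. The Saccharomyces cerevisiae strains carried tRNA-Arg(CCU) gene variants at the native genomic locus, synthesised with a 3% per-site mutation rate at 69 sites, and competed in YPD at 37°C for 24 hours in six parallel replicates. Darwinian fitness relative to wild type was based on the change in genotype frequencies. Genotypes required ≥ 100 starting reads, and estimates < 0.5 were set to 0.5.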
As for A21G G38C, the yeast fitness came out at 0.674. Next, A21U A36C C60G A65C: 0.575. For A21U C31G U32A the value was 0.585; for A21C U32C, 0.864; for A21U C46U C55A G56C, ≤ 0.5. For A21U C22A G38C U54G C60A the value was 0.846; for A21G C27A A36U A40G G52C G67A, ≤ 0.5.

Regarding A21G G39C A69C, the yeast fitness is 0.536. Next, A21G C33A C55A A65C A70C: ≤ 0.5; A21G A36U U53A: 0.58; A21U A36C G38C G58C A69C: ≤ 0.5.

A21G G56C A65G: the yeast fitness amounted to 0.583. Next, A21U C33G A42G G44A U64C: 0.558. As for A21G C49U A65C, the yeast fitness is 0.747. For A21U U53A C66U the value was ≤ 0.5; for C22A, 1; for A21G C22A C29A C61U, ≤ 0.5. Next, A21U C27G C33G A69U: ≤ 0.5; A21U U28G C55A G58A: ≤ 0.5.

On to A21C U47A G52C, for which the yeast fitness is 0.662. For the variant A21U A42U A57G, the yeast fitness came out at 0.548.

Turning to A21G C30A C31U A57G A65U A69U, the yeast fitness is ≤ 0.5. Consider A21U A42G C49U, for which the yeast fitness is ≤ 0.5. Next, A21U G52A A65U: ≤ 0.5.

As for A21U C34A, the yeast fitness amounted to 0.573. Next, A21U C34G: 0.597; A21U C31G A45C: ≤ 0.5.

For the variant A21U U32C C49U A57C, the yeast fitness was 0.595.

On to A21G G23A C27U, for which the yeast fitness was determined as 0.75. For A21U C24U A57U A65C A69C, the yeast fitness was ≤ 0.5.

In the case of A21U A43U C49G, the yeast fitness is ≤ 0.5. Next, A21U U53C A57C: 0.619; A21G G23A C27G A37U G44A C49U G63C: ≤ 0.5. Next, A21G C24G A37U: 0.573; A21G C27U C61G A65U: ≤ 0.5; A21U A57U C60A G68C: ≤ 0.5. With A21U U26A A37C C62G, the yeast fitness is ≤ 0.5. For A21G C27U A70G the value was 0.792; for A21U G25A G51A C60A, ≤ 0.5. For A21G U26C A40U C49U the value was ≤ 0.5; for A21U A43G G44C, ≤ 0.5; for A21G C29U G41C, 0.562. A21G U35C A36U A40U C55U A57C: the yeast fitness is ≤ 0.5.

Regarding A21G G50C G52C, the yeast fitness is ≤ 0.5. Next, A21U C27U C34A: 0.774. Next, A21U C31A G39C C62G: ≤ 0.5; A21G C22U A57G: 0.614; A21G C27G G63A: ≤ 0.5.

A21G C33G A40G: the yeast fitness was found to be 0.562.

As for A21U G52A G58A, the yeast fitness was ≤ 0.5.

Turning to A21U C33G A42G G44A C61U C66U, the yeast fitness was ≤ 0.5. Next, A21U G67C A69U: ≤ 0.5; A21U C27G A36U G39C: ≤ 0.5; A21G C49A C62U: 0.544.

As to A21U C22G C55A G56C G67C, the yeast fitness was ≤ 0.5. Regarding A21G G23C C31U C34G A43G A45C G67C, the yeast fitness is ≤ 0.5. Next, A21U U32C A36G A37U U53G: ≤ 0.5; A21U C49U U54A U64C: ≤ 0.5; A21G C24U G51C: ≤ 0.5. As to A21G C34A, the yeast fitness is 0.646. Consider A21G U53A U54C C61G, for which the yeast fitness came to 0.718. For A21U A36G the value was 0.804; for A21U A36C, ≤ 0.5; for A21C U26G A65G A69C, ≤ 0.5.

With A21G G48C C66U G67C A70G, the yeast fitness is ≤ 0.5. Next, A21G C49A U54C A65G: ≤ 0.5. For A21U C29A U35A A43U C62U G68C the value was ≤ 0.5.

On to A21G C22G U53C C55G, for which the yeast fitness is 0.698. For A21G C24A A69U A70G the value was ≤ 0.5. Next, A21U A65C: 0.793. On to A21G A57U A70U, for which the yeast fitness is 0.582. As to A21U C30U A42C C55U, the yeast fitness was ≤ 0.5. Next, A21G A57C: 0.709; A21G U35G A37G A42G: ≤ 0.5. For A21G C24G C31A G44A the value was 0.571; for A21U U28A U35G G58A C62G, ≤ 0.5; for A21U G25C A37G A43G A65G, ≤ 0.5. Next, A21U C24U U26A A43U: 0.668. Regarding A21U G39A C66U, the yeast fitness is 0.55. For A21U U28A A40U A45U the value was 0.878; for A21G G44A A69C, ≤ 0.5.

Consider A21U C27A G50C G52C, for which the yeast fitness is ≤ 0.5. For A21U G41A A57C the value was ≤ 0.5. Next, A21G C22A G25A C46U U54A: ≤ 0.5. For A21U C22U U59C the value was ≤ 0.5; for A21G G44C G63C, ≤ 0.5. A21G A40C C55A: the yeast fitness is ≤ 0.5. Next, A21U A36G C55A G67C: ≤ 0.5; A21U C22U C66U A69U: ≤ 0.5; A21G A42G: 0.714. For the variant A21G C49A G56A, the yeast fitness was determined as 0.533.

Take A21U A40C A42U A43G C49U G50C C66U: the yeast fitness was ≤ 0.5. Next, A21U G23A C49A: ≤ 0.5. With A21U U26A C27G C30G A36U G38C C46U C49G A65U, the yeast fitness is ≤ 0.5. For A21G C33G C34G U47A G50A the value was ≤ 0.5.

On to A21U C24U A37C, for which the yeast fitness was found to be 0.683. For A21G C22A A40U C61U the value was 0.507; for A21U A36G A43U, 0.729. For A21U C22U U32A G52C the value was ≤ 0.5.

For the variant A21U G68C, the yeast fitness came out at 0.687. For A21U U64C the value was 0.775; for A21G C49U U53C C61G, ≤ 0.5. Next, A21G G25A G48C C62A: ≤ 0.5; A21G U59A U64A: ≤ 0.5. For the variant A21G C24U, the yeast fitness came out at 0.989. For A21U A36U G58A the value was ≤ 0.5; for A21G C29G C46U C60U G67C, ≤ 0.5.

For the variant A21U G56C G63A U64C G67C A69U, the yeast fitness is ≤ 0.5. Next, A21G C22A G56A A65C: 0.528. Take C22A A36G A42G: the yeast fitness is ≤ 0.5. Next, A21U C49A C62G G68U: 0.626; A21G A36G A40C A42C: ≤ 0.5.

For the variant A21G A45G C46G A70U, the yeast fitness is ≤ 0.5. For A21C U28C A45G the value was 0.603; for A21U G25A G56U, ≤ 0.5; for A21G A36U, 0.583.

For A21U C34A G50C, the yeast fitness worked out at 0.535. Next, A21G G25A G39C C62U: ≤ 0.5; A21G A70C: 0.993; A21G A42G A45G: 0.989. Next, A21U C46U C49U U54A: ≤ 0.5.

Regarding A21U C29G G63A, the yeast fitness turned out to be 0.618. For A21C U32C C34A the value was ≤ 0.5; for A21U U26G A70C, 0.729. Next, A21G U26A C34U G50C C62U: ≤ 0.5. For A21U C33A the value was 0.578. Take A21G C60G A70C: the yeast fitness turned out to be 0.579. For A21U A40C A42U C49U G50C C66U the value was 0.578. Take A21G G41A C60U: the yeast fitness stood at 0.574. For A21U C49U the value was 0.781. For A21U U32G G48C G68C the value was ≤ 0.5. For A21U G38C G44C C62A the value was ≤ 0.5; for A21G G23C C31U C34G A43G A45C A57U, 0.574; for A21U C31A C34A G39C C61A, ≤ 0.5. Turning to A21U C22G A69U, the yeast fitness was 0.613. As to A21G A43U G58C U59C, the yeast fitness turned out to be 0.67. Next, A21G A43C C60A: ≤ 0.5; A21G A42C G50A: 0.648.

Turning to A21U C33U G50A, the yeast fitness was found to be 0.621. Next, A21G C27U A69C: 0.781; A21U C33G A42G G44A: 0.541; A21G U32A U47A: 0.556.

Turning to A21U C66U, the yeast fitness came to 0.78.

Regarding A21G C34U G63U, the yeast fitness was ≤ 0.5. For A21C U32A U35C the value was ≤ 0.5; for A21G U35C A65U, ≤ 0.5. For A21U A45U G50C U64G the value was ≤ 0.5; for A21G C27G C29A G50A, ≤ 0.5. For A21G C22U C30G G51A A69U the value was 0.551; for A21G A36G A65C, 0.664. As to A21G G23A C31U G63C U64A C66G, the yeast fitness was ≤ 0.5. Next, A21U U32C A36G A37U: ≤ 0.5. For the variant A21U A40G A57U C60G G68C, the yeast fitness was ≤ 0.5. Next, A21U U54G: ≤ 0.5; A21U G23C: 0.579. For A21G G25A the value was 1.12; for A21G C61G G67A, ≤ 0.5.

With A21U A40U, the yeast fitness was found to be 0.728. On to C22A A36G G41A, for which the yeast fitness stood at 0.548. Next, A21U A69C: 0.827; A21G G56A G67A: 0.654. Next, A21G C61U A70G: 0.761; A21G C61U A70U: 0.776. For A21U A36G C49A G63A the value was ≤ 0.5; for A21U C22U C30G U59G A65U, ≤ 0.5; for A21U U47G U59A, ≤ 0.5. For the variant A21U C29A C30U C62G U64A, the yeast fitness is ≤ 0.5.
